In brackets after ≈: the same amount, converted by molar mass.

Series [1] deals with Human immunodeficiency virus 1. As to the kind of experiment: Antiviral activity against HIV1-infected human C8166 cells. The class given is functional, organism-based. Conditions: Human immunodeficiency virus 1, C8166. The essentials: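 Protection of C8166 cells from HIV-1 cytopathic effects, read as EC50. Run alongside the cytotoxicity measurement, with AZT as positive control.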

The nature of series [2]: Selectivity index, ratio of antiviral activity against HIV1-infected human C8166 cells over cytotoxicity against human C8166 cells. In kind it is toxicity, cell-based. As to conditions: uninfected and HIV-1-infected, read-out: Selectivity Index.
The next series deals with K562. As to the kind of experiment: Cytotoxicity against human K562 cells after 48 hrs by SRB assay. In kind it is functional, cell-based. Conditions: K562, 48 h.
The next series has as its system HepG2. As to the kind of experiment: Cytotoxicity against human HepG2 cells after 48 hrs by SRB assay. In kind it is functional, cell-based. Conditions: HepG2, 48 h. A general note: In SRB staining, fixed cells bind dye roughly in proportion to their protein.
Series [3] in a line: Cytotoxicity against human C8166 cells by MTT assay. The class given is cell-based. The essentials: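 Uninfected C8166 cells scored for viability by MTT, giving CC50. Run in parallel with the HIV-1 cytopathic-effect assay, with AZT as reference.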
In general terms: Tetrazolium dyes change colour on reduction, which living cells bring about.

`CC1=C[C@H]([C@H]2O[C@]34C(=CC[C@@H]3[C@@H]2C)[C@@H]2[C@H](O)C[C@H]3C(C)(C)O[C@@H]5CC(=O)O[C@@]53C[C@@]2(O)C[C@@H]4O)OC1=O` [SCHIRUBRIDILACTONE F]: the EC50 (in general, the midpoint of the concentration-response curve) in series [1] turned out to be 50.1 µg/mL (≈ 97 µM). In series [2], the selectivity ratio is 3.5. Further, the IC50 with K562 and with HepG2 was > 5 µg/mL each time.
With `C[C@@H]1C(=O)O[C@H]2[C@@H]1O[C@]13O[C@@]4(CC[C@]5(C)C(=O)[C@@H](C)[C@H]2[C@H]15)C[C@]12OC(=O)C[C@H]1OC(C)(C)[C@@H]2C[C@@H]1O[C@@]14C3=O` [SCHIRUBRIDILACTONE D], in series [1], a half-maximal response (EC50) required 80.8 µg/mL (≈ 149 µM). For the same molecule, the selectivity ratio in series [2] stood at 2.2. Further, the IC50 in the series on K562 and with HepG2 was > 5 µg/mL throughout.
In the case of `C/C(=C/[C@H]1O[C@]23O[C@@]4(CC[C@]5(C)C(=O)[C@](C)(O)[C@H]1[C@H]25)C[C@]12OC(=O)C[C@H]1OC(C)(C)[C@@H]2CC=C4C3=O)C(=O)O` [SCHIRUBRIDILACTONE B], in series [1], the response was half-maximal at 15.2 µg/mL (≈ 28 µM) (EC50). Besides, the selectivity ratio in series [2] amounted to 9. The IC50 in the series on K562 and with HepG2 was > 5 µg/mL throughout.
`CC1(C)O[C@@H]2CC(=O)O[C@@]23C[C@]24CC[C@]5(C)C(=O)[C@](C)(O)[C@]6(O)[C@H]7OC(=O)[C@](C)(O)[C@H]7O[C@@](O2)(C(=O)C4=CC[C@@H]13)[C@@H]65` [SCHIRUBRIDILACTONE E]: a half-maximal response in series [1] (EC50) required 66.8 µg/mL (≈ 116 µM). For the same molecule, in series [2], the selectivity ratio is 3.1. For the same molecule, the IC50 in the series on K562 and in the series on HepG2 was > 5 µg/mL throughout.
Regarding `C[C@@H]1C(=O)O[C@H]2[C@@H]1O[C@]13O[C@@]4(CC[C@]5(C)C(=O)[C@](C)(O)[C@@]2(O)[C@H]15)C[C@]12OC(=O)C[C@H]1OC(C)(C)[C@@H]2[C@@H](O)C[C@H]4C3=O` [SCHIRUBRIDILACTONE A], the response in series [1] was half-maximal at 30.1 µg/mL (≈ 52.2 µM) (EC50). Also, the selectivity ratio in series [2] worked out at 5.1. Moreover, the IC50 with K562 and in the series with HepG2 was > 5 µg/mL in each case.
Molecule `C[C@@H]1C(=O)[C@@]2(C)CC[C@]34C[C@]56OC(=O)C[C@H]5O[C@@](C)(CO)[C@@H]6CC[C@@]3(O)C(=O)[C@@]3(O[C@]5(C[C@H](C)C(=O)O5)[C@@H]1[C@H]32)O4` [SCHIRUBRIDILACTONE C] yielded an EC50 in series [1] of 14.3 µg/mL (≈ 25.5 µM). The selectivity ratio in series [2] is 8.7.
Regarding `Cc1cn([C@H]2C[C@H](N=[N+]=[N-])[C@@H](CO)O2)c(=O)[nH]c1=O` [ZIDOVUDINE], the CC50 – broadly, the concentration giving 50% cytotoxicity – in series [3] is > 200 µg/mL.

(Values after ChEMBL document CHEMBL1154981, “Chemical constituents from the leaves and stems of Schisandra rubriflora” (J Nat Prod, 2010).)
